Activity calls are given as the source filed them. The rule behind the calls is not given here.
Legend:
CYP2C19 = CYP2C19 (Homo sapiens, UniProt P33261); assay: Inhibition of CYP2C19 in human liver microsomes at 5 to 25 uM using (S)mephenytoin as substrate preincubated for 5 mins with substrate followed by NADPH addition measured after 40 mins by LC-MS/MS analysis; assay type: ADME; conditions: human liver microsomes, probe (S)-mephenytoin
CYP2C9 = CYP2C9 (Homo sapiens, UniProt P11712); assay: Inhibition of CYP2C9 in human liver microsomes at 5 to 25 uM using diclofenac as substrate preincubated for 5 mins with substrate followed by NADPH addition measured after 10 mins by LC-MS/MS analysis; assay type: ADME; conditions: human liver microsomes, probe diclofenac
[1] = biological target: T1, Adenosine receptor A1 (Homo sapiens) (UniProt P30542); assay: Antagonist activity at human adenosine A1 receptor expressed in HEK293 cell membranes assessed as decrease in CPA/forskolin-induced cAMP level at 30 uM pretreated for 15 mins followed by agonist addition for 15 mins and subsequent forskolin stimulation measured after 30 mins; assay type: functional, cell-based
T1 sequence (whole entry): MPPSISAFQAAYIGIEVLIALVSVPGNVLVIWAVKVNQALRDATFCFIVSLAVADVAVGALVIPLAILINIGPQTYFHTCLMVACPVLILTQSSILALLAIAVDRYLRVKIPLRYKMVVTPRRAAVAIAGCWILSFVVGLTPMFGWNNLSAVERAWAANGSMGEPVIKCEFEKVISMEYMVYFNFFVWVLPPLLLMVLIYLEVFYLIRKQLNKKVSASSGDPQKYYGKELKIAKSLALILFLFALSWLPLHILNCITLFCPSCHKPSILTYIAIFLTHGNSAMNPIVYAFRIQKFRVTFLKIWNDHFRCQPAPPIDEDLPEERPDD
Method in brief: (§1)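 Whole HEK-A1 cells were seeded overnight and then pretreated with 1 U/ml ADA for 90 min at 37 °C and 5% CO2. Compound was added for 15 min, then 1 nM CPA for 15 min, then forskolin for 30 min, at room temperature in incomplete DMEM with ADA and 20 μM rolipram. cAMP was read by HTRF (620/665 nm). Compounds ran at 12 concentrations in triplicate, with 10 or 30 μM as the top concentration.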

CYP2D6 = CYP2D6 (Homo sapiens, UniProt P10635); assay: Inhibition of CYP2D6 in human liver microsomes at 5 to 25 uM using dextromethorphan as substrate preincubated for 5 mins with substrate followed by NADPH addition measured after 10 mins by LC-MS/MS analysis; assay type: ADME; conditions: human liver microsomes, probe dextromethorphan
CYP1A2 = CYP1A2 (Homo sapiens, UniProt P05177); assay: Inhibition of CYP1A2 in human liver microsomes at 5 to 25 uM using phenacetin as substrate preincubated for 5 mins with substrate followed by NADPH addition measured after 10 mins by LC-MS/MS analysis; assay type: ADME; conditions: human liver microsomes, probe phenacetin
CYP3A = CYP3A (Homo sapiens, UniProt P08684+P20815+P24462+Q9HB55); assay: Inhibition of CYP3A in human liver microsomes at 5 to 25 uM using testosterone as substrate preincubated for 5 mins with substrate followed by NADPH addition measured after 10 mins by LC-MS/MS analysis; assay type: ADME; conditions: human liver microsomes, probe testosterone
[2] = Protein binding in rat serum at 1 uM after 6 hrs by HT dialysis method; assay type: ADME, cell-free; conditions: read-out: PB (converted)
[3] = Apparent permeability across apical to basolateral side in human Caco2 cells at 5 uM after 90 mins; assay type: ADME, cell-based; conditions: Caco-2
[4] = Metabolic stability in rat hepatocytes assessed as parent compound remaining at 1 uM measured at 60 mins post dose by LC-MS/MS analysis; assay type: ADME, cell-based, Hepatocyte; conditions: read-out: Stability
[5] = Half-life in rat hepatocytes at 1 uM by LC-MS/MS analysis; assay type: ADME, cell-based, Hepatocyte
[6] = biological target: T2, Adenosine receptor A3 (Homo sapiens) (UniProt P0DMS8); assay: Displacement of [3H]-HEMADO from human adenosine A3 receptor expressed in HEK293 cell membranes at 30 uM measured after 90 mins
T2 sequence (whole entry): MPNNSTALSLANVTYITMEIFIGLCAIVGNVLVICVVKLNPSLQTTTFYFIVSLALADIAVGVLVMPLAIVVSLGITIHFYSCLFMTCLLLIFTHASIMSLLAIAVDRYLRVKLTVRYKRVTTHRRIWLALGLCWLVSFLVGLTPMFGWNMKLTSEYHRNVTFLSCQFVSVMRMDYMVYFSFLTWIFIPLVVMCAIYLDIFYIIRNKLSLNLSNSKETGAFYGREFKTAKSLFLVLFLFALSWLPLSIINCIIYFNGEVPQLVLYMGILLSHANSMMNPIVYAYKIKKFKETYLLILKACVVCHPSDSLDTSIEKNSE

Rattus norvegicus = assay: Clearance in Wistar rat at 3 mg/kg, iv by LC/MS/MS analysis relative to hepatic blood flow; assay type: ADME, organism-based; conditions: in vivo
HepG2 = assay: Cytotoxicity against human HepG2 cells; assay type: cell-based
[7] = biological target: T1, Adenosine receptor A1 (Homo sapiens); assay: Antagonist activity at human adenosine A1 receptor expressed in HEK293 cell membranes assessed as decrease in CPA/forskolin-induced cAMP level at 10 uM pretreated for 15 mins followed by agonist addition for 15 mins and subsequent forskolin stimulation measured after 30 mins; assay type: functional, cell-based; method in brief: as §1
[8] = biological target: T3, Adenosine receptor A2b (Homo sapiens) (UniProt P29275); assay: Antagonist activity at human adenosine A2B receptor expressed in HEK293 cell membranes assessed as decrease in NECA/forskolin-induced cAMP level at 10 uM pretreated for 15 mins followed by agonist addition for 15 mins and subsequent forskolin stimulation measured after 30 mins; assay type: functional, cell-based
T3 sequence (whole entry): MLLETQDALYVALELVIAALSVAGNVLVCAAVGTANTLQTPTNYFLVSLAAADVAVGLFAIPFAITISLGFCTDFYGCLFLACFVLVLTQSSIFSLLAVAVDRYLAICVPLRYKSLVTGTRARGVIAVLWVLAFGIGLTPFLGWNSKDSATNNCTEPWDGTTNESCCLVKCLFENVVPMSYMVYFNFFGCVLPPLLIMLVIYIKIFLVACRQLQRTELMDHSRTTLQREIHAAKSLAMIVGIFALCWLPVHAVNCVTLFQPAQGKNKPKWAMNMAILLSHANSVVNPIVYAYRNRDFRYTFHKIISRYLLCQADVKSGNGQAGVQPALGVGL
Method in brief: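 Whole HEK-A2B cells were seeded overnight and then pretreated with 1 U/ml ADA for 90 min at 37 °C and 5% CO2. Compound was added for 15 min, then 70 nM NECA for 15 min, at room temperature with mixing in incomplete DMEM with ADA. cAMP was read by HTRF (620/665 nm). Compounds ran at 12 concentrations in triplicate, with 10 μM as the highest tested concentration.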

hERG (KCNH2) = hERG (KCNH2) (Homo sapiens, UniProt Q12809); assay: Inhibition of [3H]-astemizole binding to human ERG at 3 uM after 2 hrs by liquid scintillation counting method relative to control; conditions: probe [3H]-astemizole
Chain of hERG (KCNH2) (Q12809 whole entry): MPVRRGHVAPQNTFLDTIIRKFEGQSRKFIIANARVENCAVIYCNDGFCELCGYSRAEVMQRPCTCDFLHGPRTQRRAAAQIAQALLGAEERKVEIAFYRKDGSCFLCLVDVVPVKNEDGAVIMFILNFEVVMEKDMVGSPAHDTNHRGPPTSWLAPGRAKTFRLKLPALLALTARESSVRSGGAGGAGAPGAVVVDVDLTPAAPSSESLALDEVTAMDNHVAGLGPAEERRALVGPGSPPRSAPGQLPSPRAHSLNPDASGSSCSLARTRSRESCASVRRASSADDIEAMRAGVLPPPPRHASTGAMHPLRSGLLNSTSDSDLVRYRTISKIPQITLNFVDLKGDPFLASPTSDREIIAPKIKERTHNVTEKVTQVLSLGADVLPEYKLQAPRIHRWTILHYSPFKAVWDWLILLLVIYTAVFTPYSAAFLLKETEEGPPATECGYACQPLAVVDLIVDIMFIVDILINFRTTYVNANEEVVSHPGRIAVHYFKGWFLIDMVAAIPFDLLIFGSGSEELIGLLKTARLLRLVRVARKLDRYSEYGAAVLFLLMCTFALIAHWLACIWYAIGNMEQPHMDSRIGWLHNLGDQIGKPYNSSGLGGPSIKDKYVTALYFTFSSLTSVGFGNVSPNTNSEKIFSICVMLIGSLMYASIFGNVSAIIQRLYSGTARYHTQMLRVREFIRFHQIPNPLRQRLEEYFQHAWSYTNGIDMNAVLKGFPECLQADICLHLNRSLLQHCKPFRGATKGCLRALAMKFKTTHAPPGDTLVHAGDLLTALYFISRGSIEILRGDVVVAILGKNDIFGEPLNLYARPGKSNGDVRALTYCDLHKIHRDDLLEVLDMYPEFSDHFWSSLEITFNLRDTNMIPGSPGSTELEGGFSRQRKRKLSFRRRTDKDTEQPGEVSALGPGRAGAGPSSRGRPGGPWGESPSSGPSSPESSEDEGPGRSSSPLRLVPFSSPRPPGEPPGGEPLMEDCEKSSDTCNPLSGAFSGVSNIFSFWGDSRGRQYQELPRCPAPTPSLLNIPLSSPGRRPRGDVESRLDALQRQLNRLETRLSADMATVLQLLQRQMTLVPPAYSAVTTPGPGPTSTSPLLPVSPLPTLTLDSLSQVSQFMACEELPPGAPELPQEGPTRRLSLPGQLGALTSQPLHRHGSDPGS

Chain of CYP2C19 (P33261 whole entry): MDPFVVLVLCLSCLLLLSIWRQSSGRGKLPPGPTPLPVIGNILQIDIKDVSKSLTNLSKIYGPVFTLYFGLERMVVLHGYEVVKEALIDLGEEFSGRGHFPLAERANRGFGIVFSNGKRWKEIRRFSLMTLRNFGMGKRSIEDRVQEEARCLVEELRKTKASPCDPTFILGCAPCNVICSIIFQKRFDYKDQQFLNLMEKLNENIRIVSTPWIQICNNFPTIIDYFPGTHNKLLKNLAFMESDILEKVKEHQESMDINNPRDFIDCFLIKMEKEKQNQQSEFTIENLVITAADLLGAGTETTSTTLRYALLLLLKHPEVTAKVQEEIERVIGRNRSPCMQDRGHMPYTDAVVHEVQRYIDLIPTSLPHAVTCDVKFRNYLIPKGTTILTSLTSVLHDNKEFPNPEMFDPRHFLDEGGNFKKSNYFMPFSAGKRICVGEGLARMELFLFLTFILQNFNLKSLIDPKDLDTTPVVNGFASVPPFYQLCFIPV
Chain of CYP2D6 (P10635 whole entry): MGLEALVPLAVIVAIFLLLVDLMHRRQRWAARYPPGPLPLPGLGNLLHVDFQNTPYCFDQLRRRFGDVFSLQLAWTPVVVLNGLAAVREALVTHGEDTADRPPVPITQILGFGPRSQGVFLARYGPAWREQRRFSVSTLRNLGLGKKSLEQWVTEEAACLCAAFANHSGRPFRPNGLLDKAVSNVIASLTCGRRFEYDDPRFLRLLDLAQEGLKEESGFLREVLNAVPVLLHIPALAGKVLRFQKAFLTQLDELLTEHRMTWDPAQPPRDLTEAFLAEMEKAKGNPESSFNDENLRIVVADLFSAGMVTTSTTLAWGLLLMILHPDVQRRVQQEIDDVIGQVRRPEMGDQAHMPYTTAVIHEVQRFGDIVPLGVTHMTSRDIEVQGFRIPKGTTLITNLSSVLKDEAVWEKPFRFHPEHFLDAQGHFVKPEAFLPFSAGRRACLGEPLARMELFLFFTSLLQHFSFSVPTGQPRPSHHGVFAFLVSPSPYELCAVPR
Chain of CYP2C9 (P11712 whole entry): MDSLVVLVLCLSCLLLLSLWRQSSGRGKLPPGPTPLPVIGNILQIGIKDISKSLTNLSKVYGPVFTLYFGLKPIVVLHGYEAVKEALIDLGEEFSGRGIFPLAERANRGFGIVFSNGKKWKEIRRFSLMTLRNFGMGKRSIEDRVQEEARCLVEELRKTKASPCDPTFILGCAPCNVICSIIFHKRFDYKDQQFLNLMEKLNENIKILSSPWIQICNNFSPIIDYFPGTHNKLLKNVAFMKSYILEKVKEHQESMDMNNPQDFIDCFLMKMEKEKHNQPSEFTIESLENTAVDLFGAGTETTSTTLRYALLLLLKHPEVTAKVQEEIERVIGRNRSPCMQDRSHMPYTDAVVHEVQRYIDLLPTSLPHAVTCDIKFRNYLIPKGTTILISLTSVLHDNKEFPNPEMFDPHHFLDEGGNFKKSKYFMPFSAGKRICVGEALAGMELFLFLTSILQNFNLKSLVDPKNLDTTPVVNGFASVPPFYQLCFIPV
Chain of CYP1A2 (P05177 whole entry): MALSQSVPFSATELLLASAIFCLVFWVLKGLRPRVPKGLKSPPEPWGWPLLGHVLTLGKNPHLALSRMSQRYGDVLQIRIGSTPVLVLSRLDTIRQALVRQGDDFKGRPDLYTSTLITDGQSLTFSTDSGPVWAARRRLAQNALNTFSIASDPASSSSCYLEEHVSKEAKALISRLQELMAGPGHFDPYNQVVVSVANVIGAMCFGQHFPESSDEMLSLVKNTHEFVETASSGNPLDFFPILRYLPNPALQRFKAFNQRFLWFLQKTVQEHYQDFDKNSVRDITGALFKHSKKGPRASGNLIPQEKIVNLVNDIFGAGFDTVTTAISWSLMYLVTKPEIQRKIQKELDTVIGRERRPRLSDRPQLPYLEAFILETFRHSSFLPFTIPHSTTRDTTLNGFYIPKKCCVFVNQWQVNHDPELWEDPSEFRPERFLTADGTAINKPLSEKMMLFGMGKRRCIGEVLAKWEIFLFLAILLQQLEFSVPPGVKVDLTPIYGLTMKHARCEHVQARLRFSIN

Row | Compound | IC50 at 40 min (CYP2C19) [µM] | IC50 at 10 min (CYP2C9) [µM] | Activity [1] | IC50 at 10 min (CYP2D6) [µM] | IC50 at 10 min (CYP1A2) [µM] | IC50 at 10 min (CYP3A) [µM] | fraction unbound at 6 h, 1 µM [2] | Papp A→B at 1.5 h, 5 µM [3] [×10⁻⁶ cm/s] | remaining at 1 h, 1 µM [4] [%] | half-life at 1 µM [5] [h] | Activity [6] | clearance (Rattus norvegicus) [%] | Activity [7] | Activity [8] | IC50 (HepG2) [µM] | inhibition at 2 h, 3 µM (hERG (KCNH2)) [%]
1 | COc1cnc(N2CCOCC2)c2sc(NC(=O)C(C)(C)Oc3ccc(F)cc3)nc12 | – | – | – | – | – | – | – | – | – | – | – | – | inactive | – | – | –
2 | COc1ccc(N2CCOCC2)c2sc(NC(=O)C(C)(C)Oc3ccc(F)c(F)c3)nc12 | – | – | – | – | – | – | – | – | – | – | – | – | inactive | inactive | – | < 5
3 | COc1ccc(N2CCOCC2)c2sc(NC(=O)C(C)(C)Oc3ccc(F)cc3)nc12 | – | – | – | – | – | – | – | – | – | – | – | – | – | inactive | – | < 5

Second part, led by results:

Row | IC50 at 40 min (CYP2C19) [µM] | IC50 at 10 min (CYP2C9) [µM] | Activity [1] | IC50 at 10 min (CYP2D6) [µM] | IC50 at 10 min (CYP1A2) [µM] | IC50 at 10 min (CYP3A) [µM] | fraction unbound at 6 h, 1 µM [2] | Papp A→B at 1.5 h, 5 µM [3] [×10⁻⁶ cm/s] | remaining at 1 h, 1 µM [4] [%] | half-life at 1 µM [5] [h] | Activity [6] | clearance (Rattus norvegicus) [%] | Activity [7] | Activity [8] | Compound | IC50 (HepG2) [µM] | inhibition at 2 h, 3 µM (hERG (KCNH2)) [%]
4 | > 50 | > 50 | inactive | > 50 | > 50 | > 50 | 0.24 | 3.7 | 89 | > 1 | inactive | 60 to 65 | – | – | CCN(CC)C1CCC(C)(C(=O)Nc2nc3c(OC)ccc(N4CCOCC4)c3s2)CC1 (configuration not stated) | > 100 | –
5 | > 25 | > 25 | inactive | > 25 | > 25 | > 25 | 0.13 | 12.2 | 88 | > 1 | inactive | 60 to 65 | – | – | COc1ccc(N2CCOCC2)c2sc(NC(=O)C3(C)CCC(C)(O)CC3)nc12 (configuration not stated) | > 100 | –

From ChEMBL document CHEMBL4002602, “Design, Synthesis of Novel, Potent, Selective, Orally Bioavailable Adenosine A2A Receptor Antagonists and Their Biological Evaluation” (J Med Chem, 2017)
